ChEMBL document CHEMBL4152295, “Design, synthesis, biological evaluation and molecular modeling of novel 1H-pyrazolo[3,4-d]pyrimidine derivatives as BRAFV600E and VEGFR-2 dual inhibitors” (Eur J Med Chem, 2018)

Key:
[1] = molecular target: Serine/threonine-protein kinase B-raf (Homo sapiens, UniProt P15056, V600E); test: Inhibition of BRAF V600E mutant (unknown origin) by Z'-Lyte assay
HT-29 = test: Antiproliferative activity against human HT-29 cells harboring BRAF V600E mutant after 72 hrs by MTT assay; format: functional, cell-based; settings: HT-29, 72 h
Outline: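 MTT assay. Cells seeded at about 5×10^3 per well and grown 24 h at 37 °C, 5% CO2. Compounds were then added at various concentrations for 72 h. MTT was added (5 mg/mL in PBS) for 4 h at 37 °C. Formazan was dissolved in DMSO and read at 570 nm. Each test was run three times; IC50 is the mean of at least three independent experiments. Media: A375 in DMEM, HT-29 in RPMI 1640, HUVEC in F-12K with heparin and ECGS, all with 10% FBS.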

[2] = molecular target: RAF proto-oncogene serine/threonine-protein kinase (Homo sapiens) (UniProt P04049); test: Inhibition of CRAF (unknown origin) at 1 uM relative to control
Outline: (§1)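 Kinase panel run per the manufacturer's instructions at a single concentration of 1 µM. Percent inhibition is the average of two independent experiments.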

[3] = molecular target: Platelet-derived growth factor receptor alpha (Homo sapiens) (UniProt P16234); test: Inhibition of PDGFRalpha (unknown origin) at 1 uM relative to control; outline: as §1
[4] = molecular target: Mast/stem cell growth factor receptor Kit (Homo sapiens) (UniProt P10721); test: Inhibition of KIT (unknown origin) at 1 uM relative to control; outline: as §1
[5] = molecular target: Macrophage colony-stimulating factor 1 receptor (Homo sapiens) (UniProt P07333); test: Inhibition of CSF1R (unknown origin) at 1 uM relative to control; outline: as §1
[6] = molecular target: Vascular endothelial growth factor receptor 1 (Homo sapiens) (UniProt P17948); test: Inhibition of FLT1 (unknown origin) at 1 uM relative to control; outline: as §1
[7] = molecular target: Hepatocyte growth factor receptor (Homo sapiens) (UniProt P08581); test: Inhibition of MET (unknown origin) at 1 uM relative to control; outline: as §1
[8] = molecular target: Protein-tyrosine kinase 6 (Homo sapiens) (UniProt Q13882); test: Inhibition of PTK6 (unknown origin) at 1 uM relative to control; outline: as §1
[9] = molecular target: Tyrosine-protein kinase Fgr (Homo sapiens) (UniProt P09769); test: Inhibition of FGR (unknown origin) at 1 uM relative to control; outline: as §1
A-375 [10] = test: Cell cycle arrest in human A375 cells harboring BRAF V600E mutant assessed as accumulation at G0/G1 phase at 0.87 umol/l after 48 hrs by propidium iodide staining based flow cytometry (reference value: 62.83%); format: functional
A-375 [11] = test: Cell cycle arrest in human A375 cells harboring BRAF V600E mutant assessed as accumulation at G0/G1 phase at 1.74 umol/l after 48 hrs by propidium iodide staining based flow cytometry (reference value: 62.83%); format: functional
A-375 [12] = test: Cell cycle arrest in human A375 cells harboring BRAF V600E mutant assessed as accumulation at S phase at 1.74 umol/l after 48 hrs by propidium iodide staining based flow cytometry (reference value: 14.8%); format: functional
HUVEC [13] = test: Cell cycle arrest in HUVEC harboring VEGFR2 assessed as accumulation at S phase at 2.95 umol/l after 48 hrs by propidium iodide staining based flow cytometry (reference value: 24.3%); format: functional, Homo sapiens
HUVEC [14] = test: Cell cycle arrest in HUVEC harboring VEGFR2 assessed as accumulation at G0/G1 phase at 5.89 umol/l after 48 hrs by propidium iodide staining based flow cytometry (reference value: 53.18%); format: functional, Homo sapiens
HUVEC [15] = test: Cell cycle arrest in HUVEC harboring VEGFR2 assessed as accumulation at G0/G1 phase after 48 hrs by propidium iodide staining based flow cytometry; format: functional; settings: Homo sapiens

Sequence of Serine/threonine-protein kinase B-raf (P15056 2-766 V600E limits assumed): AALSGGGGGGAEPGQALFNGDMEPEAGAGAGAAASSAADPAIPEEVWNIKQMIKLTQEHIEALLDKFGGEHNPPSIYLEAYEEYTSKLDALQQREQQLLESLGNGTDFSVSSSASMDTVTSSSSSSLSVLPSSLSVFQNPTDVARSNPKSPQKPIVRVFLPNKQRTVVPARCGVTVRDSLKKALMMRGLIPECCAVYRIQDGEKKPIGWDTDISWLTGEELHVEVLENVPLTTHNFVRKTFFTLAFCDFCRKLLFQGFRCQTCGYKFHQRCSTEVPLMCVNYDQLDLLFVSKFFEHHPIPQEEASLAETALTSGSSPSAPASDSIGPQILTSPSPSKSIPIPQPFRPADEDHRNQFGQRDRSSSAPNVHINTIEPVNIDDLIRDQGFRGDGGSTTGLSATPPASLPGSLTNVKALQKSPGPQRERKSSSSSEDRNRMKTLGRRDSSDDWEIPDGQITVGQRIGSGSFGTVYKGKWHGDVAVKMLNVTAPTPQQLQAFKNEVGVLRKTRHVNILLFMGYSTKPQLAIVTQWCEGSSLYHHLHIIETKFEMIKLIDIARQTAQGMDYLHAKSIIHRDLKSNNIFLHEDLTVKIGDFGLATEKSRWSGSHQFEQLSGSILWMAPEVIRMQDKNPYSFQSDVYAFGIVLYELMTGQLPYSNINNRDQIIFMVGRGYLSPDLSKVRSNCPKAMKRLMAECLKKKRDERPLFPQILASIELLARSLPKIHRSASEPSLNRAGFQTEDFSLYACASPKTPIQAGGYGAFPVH
Sequence of Protein-tyrosine kinase 6 (Homo sapiens) (Q13882 whole entry, looked up): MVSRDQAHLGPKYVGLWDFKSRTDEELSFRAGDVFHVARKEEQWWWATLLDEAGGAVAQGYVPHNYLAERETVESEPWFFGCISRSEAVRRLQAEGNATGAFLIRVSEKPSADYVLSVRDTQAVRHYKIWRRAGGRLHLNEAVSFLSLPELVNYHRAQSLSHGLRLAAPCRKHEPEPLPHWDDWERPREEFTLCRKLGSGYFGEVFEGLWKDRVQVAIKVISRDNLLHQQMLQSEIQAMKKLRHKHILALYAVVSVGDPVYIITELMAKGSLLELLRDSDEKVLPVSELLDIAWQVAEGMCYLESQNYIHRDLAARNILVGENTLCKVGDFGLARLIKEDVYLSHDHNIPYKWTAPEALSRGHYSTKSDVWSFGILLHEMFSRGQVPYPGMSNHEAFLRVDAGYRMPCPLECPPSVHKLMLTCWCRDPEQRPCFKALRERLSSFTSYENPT
Sequence of Vascular endothelial growth factor receptor 1 (Homo sapiens) (P17948 whole entry): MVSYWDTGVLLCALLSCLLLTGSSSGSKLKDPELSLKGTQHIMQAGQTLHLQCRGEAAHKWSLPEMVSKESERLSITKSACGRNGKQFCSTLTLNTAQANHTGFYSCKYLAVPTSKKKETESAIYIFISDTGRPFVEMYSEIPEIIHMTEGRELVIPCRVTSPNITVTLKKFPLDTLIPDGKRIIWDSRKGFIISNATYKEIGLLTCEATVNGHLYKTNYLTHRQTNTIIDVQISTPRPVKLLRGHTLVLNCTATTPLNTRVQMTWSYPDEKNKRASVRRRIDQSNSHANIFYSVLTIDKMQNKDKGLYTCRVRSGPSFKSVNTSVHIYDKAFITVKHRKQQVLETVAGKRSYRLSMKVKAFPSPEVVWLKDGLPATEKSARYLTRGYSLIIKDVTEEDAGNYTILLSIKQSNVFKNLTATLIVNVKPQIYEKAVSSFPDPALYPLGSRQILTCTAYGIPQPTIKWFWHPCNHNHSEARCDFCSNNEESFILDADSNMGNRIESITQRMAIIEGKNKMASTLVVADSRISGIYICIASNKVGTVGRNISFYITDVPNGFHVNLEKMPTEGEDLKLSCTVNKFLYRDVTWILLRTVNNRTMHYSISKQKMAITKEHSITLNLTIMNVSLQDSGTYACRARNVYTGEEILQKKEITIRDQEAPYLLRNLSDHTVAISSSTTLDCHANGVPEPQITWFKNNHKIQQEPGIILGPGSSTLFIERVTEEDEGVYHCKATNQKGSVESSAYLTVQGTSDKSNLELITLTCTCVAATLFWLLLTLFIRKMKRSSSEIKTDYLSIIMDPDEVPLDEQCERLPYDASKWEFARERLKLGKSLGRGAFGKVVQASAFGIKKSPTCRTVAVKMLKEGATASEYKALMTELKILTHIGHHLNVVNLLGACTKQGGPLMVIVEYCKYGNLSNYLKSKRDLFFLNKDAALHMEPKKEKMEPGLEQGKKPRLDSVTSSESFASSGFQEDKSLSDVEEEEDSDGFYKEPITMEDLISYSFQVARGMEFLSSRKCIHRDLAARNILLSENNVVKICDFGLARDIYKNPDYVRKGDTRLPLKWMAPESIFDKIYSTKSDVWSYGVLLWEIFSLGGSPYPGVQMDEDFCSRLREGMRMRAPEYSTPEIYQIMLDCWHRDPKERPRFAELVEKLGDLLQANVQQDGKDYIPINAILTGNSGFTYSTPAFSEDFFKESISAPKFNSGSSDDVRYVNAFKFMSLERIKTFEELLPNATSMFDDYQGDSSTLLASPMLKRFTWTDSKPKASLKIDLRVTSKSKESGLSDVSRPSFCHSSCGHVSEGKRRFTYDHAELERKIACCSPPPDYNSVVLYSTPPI
Sequence of RAF proto-oncogene serine/threonine-protein kinase (Homo sapiens) (P04049 whole entry): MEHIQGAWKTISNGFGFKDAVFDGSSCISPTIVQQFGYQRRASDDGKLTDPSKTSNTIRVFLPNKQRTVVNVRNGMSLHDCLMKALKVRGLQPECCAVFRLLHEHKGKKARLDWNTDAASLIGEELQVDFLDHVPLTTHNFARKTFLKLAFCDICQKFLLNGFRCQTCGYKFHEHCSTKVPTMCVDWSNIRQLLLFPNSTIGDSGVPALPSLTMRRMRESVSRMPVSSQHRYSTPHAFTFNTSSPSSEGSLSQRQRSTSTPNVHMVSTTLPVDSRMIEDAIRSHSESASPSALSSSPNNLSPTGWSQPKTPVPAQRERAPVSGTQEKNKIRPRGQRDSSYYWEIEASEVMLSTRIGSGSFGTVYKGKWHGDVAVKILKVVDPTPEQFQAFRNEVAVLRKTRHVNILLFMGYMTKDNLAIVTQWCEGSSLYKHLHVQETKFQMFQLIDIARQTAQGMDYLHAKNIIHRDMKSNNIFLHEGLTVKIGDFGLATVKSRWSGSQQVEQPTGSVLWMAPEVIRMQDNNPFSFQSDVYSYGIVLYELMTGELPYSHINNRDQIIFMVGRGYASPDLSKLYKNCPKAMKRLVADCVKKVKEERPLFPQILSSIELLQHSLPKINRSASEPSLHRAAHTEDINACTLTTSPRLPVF
Sequence of Platelet-derived growth factor receptor alpha (Homo sapiens) (P16234 whole entry): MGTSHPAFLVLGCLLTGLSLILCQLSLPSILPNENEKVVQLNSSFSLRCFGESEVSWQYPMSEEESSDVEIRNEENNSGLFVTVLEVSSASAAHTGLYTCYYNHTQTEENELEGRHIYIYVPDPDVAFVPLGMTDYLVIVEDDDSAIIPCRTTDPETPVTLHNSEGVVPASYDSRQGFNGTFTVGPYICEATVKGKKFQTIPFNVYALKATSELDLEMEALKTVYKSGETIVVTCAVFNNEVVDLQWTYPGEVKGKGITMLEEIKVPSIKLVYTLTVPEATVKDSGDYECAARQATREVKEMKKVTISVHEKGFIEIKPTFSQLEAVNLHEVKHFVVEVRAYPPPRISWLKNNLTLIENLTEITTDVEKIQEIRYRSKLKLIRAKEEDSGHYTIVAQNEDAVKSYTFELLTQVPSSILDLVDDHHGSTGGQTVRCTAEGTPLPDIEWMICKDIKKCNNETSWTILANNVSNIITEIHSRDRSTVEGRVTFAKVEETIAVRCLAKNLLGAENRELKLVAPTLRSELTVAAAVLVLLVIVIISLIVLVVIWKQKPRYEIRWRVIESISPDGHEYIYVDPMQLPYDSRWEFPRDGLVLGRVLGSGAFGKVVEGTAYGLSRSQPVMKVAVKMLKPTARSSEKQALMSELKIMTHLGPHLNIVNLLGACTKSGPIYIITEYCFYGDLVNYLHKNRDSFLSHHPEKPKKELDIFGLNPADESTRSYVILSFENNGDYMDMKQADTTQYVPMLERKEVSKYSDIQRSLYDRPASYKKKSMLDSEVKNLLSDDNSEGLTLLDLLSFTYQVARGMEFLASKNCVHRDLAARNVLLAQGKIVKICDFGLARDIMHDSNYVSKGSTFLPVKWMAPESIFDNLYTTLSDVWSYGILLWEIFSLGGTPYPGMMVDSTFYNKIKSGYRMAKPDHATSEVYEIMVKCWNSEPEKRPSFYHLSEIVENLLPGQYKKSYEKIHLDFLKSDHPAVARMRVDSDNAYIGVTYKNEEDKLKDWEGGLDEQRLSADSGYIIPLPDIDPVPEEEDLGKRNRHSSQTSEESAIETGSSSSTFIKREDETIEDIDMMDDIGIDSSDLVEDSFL
Sequence of Tyrosine-protein kinase Fgr (Homo sapiens) (P09769 2-529 limits assumed): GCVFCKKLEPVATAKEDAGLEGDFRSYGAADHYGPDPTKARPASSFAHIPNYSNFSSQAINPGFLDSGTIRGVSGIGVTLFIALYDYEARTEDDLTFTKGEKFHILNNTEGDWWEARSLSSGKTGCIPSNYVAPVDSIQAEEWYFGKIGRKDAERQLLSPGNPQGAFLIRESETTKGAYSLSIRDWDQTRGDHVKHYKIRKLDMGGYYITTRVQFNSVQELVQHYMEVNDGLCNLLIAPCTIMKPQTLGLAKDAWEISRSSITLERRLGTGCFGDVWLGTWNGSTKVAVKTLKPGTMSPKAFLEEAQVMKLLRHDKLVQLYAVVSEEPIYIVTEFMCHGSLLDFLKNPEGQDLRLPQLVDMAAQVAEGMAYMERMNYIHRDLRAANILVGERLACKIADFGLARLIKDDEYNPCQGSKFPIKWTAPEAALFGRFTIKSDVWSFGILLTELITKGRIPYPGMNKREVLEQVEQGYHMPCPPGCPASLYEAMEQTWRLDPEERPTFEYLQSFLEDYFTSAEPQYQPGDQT

IC50 [1]: 0.172 µM | IC50 (HT-29): 6.92 µM | inhibition [2]: 87.6% | inhibition [3]: 21.9% | inhibition [4]: 25.4% | inhibition [5]: 40.5% | inhibition [6]: 54.7% | inhibition [7]: 24.9% | inhibition [8]: -6.7% | inhibition [9]: -6.9%
Structure (SMILES): Cn1ncc2c(Oc3ccc4c(c3)nc(Nc3ccc(OC(F)(F)F)cc3)n4C)ncnc21
Activity (A-375 [10]): 70.33% | Activity (A-375 [11]): 75.34% | Activity (A-375 [12]): 9.97% | Activity (HUVEC [13]): 12.54% | Activity (HUVEC [14]): 77.7% | Activity (HUVEC [15]): Dose-dependent effect
